The values that follow come from ChEMBL document CHEMBL1141571, “Design, synthesis, and trypanocidal activity of new aminoadamantane derivatives” (J Med Chem, 2008).

Molecules are shown by their SMILES. pIC50: −log10 of the molar value. Counter-ions that a name gives are not always drawn.

The first test concerns Trypanosoma brucei. Description: Antitrypanosomal activity against Trypanosoma brucei. The class given is functional, organism-based. In short, it runs like this:
(§1)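 In vitro assay against bloodstream-form T. brucei grown at pH 7.4. Concentrations inhibiting growth by 50% (IC50) and 90% (IC90) were calculated. Values are the mean of triplicate experiments ± SEM.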
Compound `NC12CC3CC(C1)CC(C1CCCCC1)(C3)C2` showed a negative-log IC50 (pIC50) of 6.28.

Consider `NC1CCC(C23CC4CC(CC(C4)C2)C3)CC1` (configuration not stated), for which the pIC50 was 6.48. Against the preceding compound, the pIC50 is 0.20 log units higher.

Regarding `NCCC12CC3CC(C1)CC(c1ccccc1)(C3)C2`, the pIC50 is 6.21.

The subject of another test is Trypanosoma brucei. Description: Antitrypanosomal activity against Trypanosoma brucei 427 at pH 7.4. The class given is functional, organism-based. In short, it runs like this: as §1
Regarding `CCCCCCCCC12CC3CC(CC(C3)C1N)C2` (configuration not stated), the pIC50 was 6.10 and the IC90 is 1060 nM.

`CCCCCCCCCCC12CC3CC(CC(C3)C1N)C2` (configuration not stated) showed a pIC50 of 6.32 and a 90% effect concentration (IC90) of 670 nM.

`CCCCCCC12CC3CC(CC(C3)/C1=N\NC(N)=S)C2`: the pIC50 is 5.55 and the 90% effect level (IC90) was put at 5640 nM.

Regarding `CCCCCCCCCCCCCCC12CC3CC(CC(C3)/C1=N\NC(N)=S)C2`, the pIC50 is 6.38 and the 90% effect level (IC90) was put at 540 nM.

`N=C(N)N/N=C1\C2CC3CC(C2)CC1(Cc1ccccc1)C3` showed a pIC50 of 6.39 and a 90% effect concentration (IC90) of 470 nM.

On to `CCCCCCC12CC3CC(CC(C3)C1N)C2` (configuration not stated), for which the pIC50 was 5.88 and the IC90 is 1730 nM.

`CCCCCCCCCCCCC12CC3CC(CC(C3)C1NCC)C2` (configuration not stated) had a negative logarithm of the IC50 (pIC50) of 6.23 and a 90% effect concentration (IC90) of 1060 nM.

`CCCCCCCCCCC12CC3CC(CC(C3)C1NCC)C2` (configuration not stated) gave a pIC50 of 5.96 and an IC90 of 1650 nM.

Compound `CCCCCCCCCCCCC12CC3CC(CC(C3)C1N)C2` (configuration not stated) gave a pIC50 of 6.33 and a 90% effect concentration (IC90) of 670 nM.

In turn, `CCCCCCCCCCCCCCC12CC3CC(CC(C3)/C1=N\NC(=N)N)C2` showed a pIC50 of 6.08 and an IC90 of 1300 nM.

With `CCCCCCCCCCCCCCC12CC3CC(CC(C3)C1N)C2` (configuration not stated), the pIC50 was 6.04 and the 90% effect concentration (IC90) amounted to 1980 nM.

`CCCCCCC12CC3CC(CC(C3)C1NCC)C2` (configuration not stated) had a negative logarithm of the IC50 (pIC50) of under 5.70.

Compound `CCCCCCCCC12CC3CC(CC(C3)/C1=N\NC(=N)N)C2` showed a negative logarithm of the IC50 (pIC50) of under 5.22.

In the case of `CCCCCCC12CC3CC(CC(C3)/C1=N\NC(=N)N)C2`, the pIC50 is under 5.22.

With `NC1C2CC3CC(C2)CC1(Cc1ccccc1)C3` (configuration not stated), the negative logarithm of the IC50 (pIC50) was 5.68 and the IC90 was 2650 nM.

In the case of `N=C(N)N/N=C1\C2CC3CC(C2)CC1(c1ccccc1)C3`, the pIC50 is 5.67 and it took 2810 nM to reach the 90% level (IC90).

As to `CCCCCCCCCCC12CC3CC(CC(C3)/C1=N\NC(=N)N)C2`, the pIC50 was 7.05 and it took 110 nM to reach the 90% level (IC90).

`NC12CC3CC(CC(C3)C1)C2` [AMANTADINE HYDROCHLORIDE]: the pIC50 is under 3.88 and the IC90 is over 132000 nM.

Turning to `CC(N)C12CC3CC(CC(C3)C1)C2` (configuration not stated) [RIMANTADINE HYDROCHLORIDE], the concentration for an effect of 90% (IC90) worked out at 14000 nM. That is a double-digit micromolar value.

A word on the pIC50: it is the negative decadic logarithm of the IC50, by convention in mol/L. Usually IC90 stands for the point of the concentration-response curve where the effect stands at 90%.
